Source: ChEMBL document CHEMBL1157570, “Development of potent and selective inhibitors of ecto-5'-nucleotidase based on an anthraquinone scaffold” (J Med Chem, 2010)
pIC50, pKi: −log10 of the molar value.

How the values were obtained:
[1] = target: T1, 5'-nucleotidase (Rattus norvegicus) (UniProt P21588); assay: Inhibition of rat ecto-5'-nucleotidase expressed in Sf9 cells at 1 mM by capillary electrophoresis method
T1 sequence (whole entry): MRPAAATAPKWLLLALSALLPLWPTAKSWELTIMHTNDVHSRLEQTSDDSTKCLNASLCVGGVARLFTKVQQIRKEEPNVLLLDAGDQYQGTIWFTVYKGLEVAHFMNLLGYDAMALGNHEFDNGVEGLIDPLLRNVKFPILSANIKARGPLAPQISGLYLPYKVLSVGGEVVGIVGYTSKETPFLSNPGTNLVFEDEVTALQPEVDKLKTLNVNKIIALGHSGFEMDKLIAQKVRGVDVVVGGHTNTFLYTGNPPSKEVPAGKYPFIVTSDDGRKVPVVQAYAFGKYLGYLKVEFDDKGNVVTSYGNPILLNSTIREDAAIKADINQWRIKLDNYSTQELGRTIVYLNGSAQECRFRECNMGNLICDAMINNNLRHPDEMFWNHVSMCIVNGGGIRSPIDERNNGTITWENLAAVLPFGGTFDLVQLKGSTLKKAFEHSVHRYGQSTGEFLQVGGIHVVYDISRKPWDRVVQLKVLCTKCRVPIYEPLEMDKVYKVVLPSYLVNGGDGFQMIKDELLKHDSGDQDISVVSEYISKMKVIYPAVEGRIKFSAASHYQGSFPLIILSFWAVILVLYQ
Procedure, shortened: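 Test agent at 1 mM with 500 μM AMP in 10 mM Hepes pH 7.4, 2 mM MgCl2, 1 mM CaCl2. Incubated 15 min at 37 °C, stopped at 99 °C for 10 min. Adenosine quantified by capillary electrophoresis, UV peak area at 260 nm.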

[2] = target: T2, 5'-nucleotidase (Rattus norvegicus, UniProt P21588); assay: Inhibition of rat ecto-5'-nucleotidase expressed in Sf9 cells by capillary electrophoresis method
T2 sequence (P21588 whole entry): T1 sequence (whole entry)
Procedure, shortened: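 Rat eN, GST-fused, made in Sf9 cells and purified on GSH-agarose. 500 μM AMP in Hepes pH 7.4 with Mg2+/Ca2+, 37 °C for 15 min. Adenosine measured by capillary electrophoresis at 260 nm. Inhibitor at 6-8 concentrations spanning about 3 log units. […] Three experiments, each in duplicate.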

[3] = target: P2Y purinoceptor 4 (Homo sapiens, UniProt P51582); assay: Antagonist activity at human P2Y4 receptor expressed in astrocytoma cells assessed as inhibition of intracellular calcium mobilization; format: functional, cell-based
Procedure, shortened: (§1)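 Astrocytoma cells stably expressing the receptor, loaded with Fura-2 AM. Cells preincubated with test agent for at least 20 min, then challenged with 1 μM UTP (P2Y2), 3 μM UTP (P2Y4) or 3 μM UDP (P2Y6). Ca2+ fluorescence read at ex 320/em 520 nm. Full curves (7-8 concentrations over 3 log units) run when inhibition exceeded 40% at 10 μM. Three experiments, each in triplicate.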

[4] = target: T3, Ectonucleoside triphosphate diphosphohydrolase 2 (Homo sapiens, UniProt Q9Y5L3); assay: Inhibition of human NTPdase2 by capillary electrophoresis method
T3 sequence (Q9Y5L3 whole entry): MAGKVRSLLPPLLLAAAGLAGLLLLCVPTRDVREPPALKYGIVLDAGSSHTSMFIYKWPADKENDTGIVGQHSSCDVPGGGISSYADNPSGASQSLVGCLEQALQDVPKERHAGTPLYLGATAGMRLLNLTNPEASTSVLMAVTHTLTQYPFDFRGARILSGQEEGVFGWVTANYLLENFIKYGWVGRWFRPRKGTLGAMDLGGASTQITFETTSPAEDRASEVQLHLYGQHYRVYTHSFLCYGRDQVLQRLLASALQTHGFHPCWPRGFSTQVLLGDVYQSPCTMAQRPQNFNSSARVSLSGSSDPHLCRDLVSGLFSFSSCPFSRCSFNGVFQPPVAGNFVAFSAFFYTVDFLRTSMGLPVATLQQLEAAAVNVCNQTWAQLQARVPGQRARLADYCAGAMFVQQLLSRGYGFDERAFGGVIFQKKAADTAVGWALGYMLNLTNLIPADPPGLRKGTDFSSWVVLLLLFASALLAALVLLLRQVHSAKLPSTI
Procedure, shortened: (§2)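 Membrane preparations containing human NTPDase1, 2 or 3. Inhibitor added in water or 1% DMSO. Incubated 10 min at 37 °C, stopped at 99 °C for 5 min. Diluted with 20 μM UMP as internal standard, then analysed by capillary electrophoresis. Triplicates in two experiments.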

[5] = target: T4, Ectonucleoside triphosphate diphosphohydrolase 1 (Homo sapiens, UniProt P49961); assay: Inhibition of human NTPdase1 by capillary electrophoresis method; procedure, shortened: as §2
T4 sequence (P49961 whole entry): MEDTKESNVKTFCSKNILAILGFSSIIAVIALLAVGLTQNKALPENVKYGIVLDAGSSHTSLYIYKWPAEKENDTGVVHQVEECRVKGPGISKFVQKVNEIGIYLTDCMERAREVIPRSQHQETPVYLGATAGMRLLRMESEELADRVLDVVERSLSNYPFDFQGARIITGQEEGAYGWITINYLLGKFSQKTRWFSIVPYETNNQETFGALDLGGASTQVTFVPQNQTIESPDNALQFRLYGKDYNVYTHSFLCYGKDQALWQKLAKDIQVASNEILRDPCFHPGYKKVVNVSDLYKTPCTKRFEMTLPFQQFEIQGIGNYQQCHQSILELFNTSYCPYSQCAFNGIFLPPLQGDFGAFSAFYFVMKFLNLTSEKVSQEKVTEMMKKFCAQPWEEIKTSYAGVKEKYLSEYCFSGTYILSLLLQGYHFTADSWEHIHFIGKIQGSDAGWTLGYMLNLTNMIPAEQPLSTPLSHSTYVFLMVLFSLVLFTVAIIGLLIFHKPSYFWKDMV

[6] = target: P2Y purinoceptor 6 (Rattus norvegicus, UniProt Q63371); assay: Antagonist activity at rat P2Y6 receptor expressed in astrocytoma cells assessed as inhibition of intracellular calcium mobilization; format: functional, cell-based; procedure, shortened: as §1
[7] = target: P2Y purinoceptor 2 (Homo sapiens, UniProt P41231); assay: Antagonist activity at human P2Y2 receptor expressed in astrocytoma cells assessed as inhibition of intracellular calcium mobilization; format: functional, cell-based; procedure, shortened: as §1
Chain of P2Y purinoceptor 2 (P41231 whole entry): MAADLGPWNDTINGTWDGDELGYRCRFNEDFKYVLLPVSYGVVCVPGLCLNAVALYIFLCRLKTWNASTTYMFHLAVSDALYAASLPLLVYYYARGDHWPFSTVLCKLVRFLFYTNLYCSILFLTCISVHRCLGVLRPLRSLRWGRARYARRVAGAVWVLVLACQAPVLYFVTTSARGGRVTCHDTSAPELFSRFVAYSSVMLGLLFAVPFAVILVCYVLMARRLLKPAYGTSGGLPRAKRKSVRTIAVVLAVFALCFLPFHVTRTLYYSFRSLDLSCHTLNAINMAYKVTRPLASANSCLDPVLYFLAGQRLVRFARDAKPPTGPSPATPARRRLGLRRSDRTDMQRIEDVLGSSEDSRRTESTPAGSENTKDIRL

Chain of P2Y purinoceptor 4 (P51582 whole entry): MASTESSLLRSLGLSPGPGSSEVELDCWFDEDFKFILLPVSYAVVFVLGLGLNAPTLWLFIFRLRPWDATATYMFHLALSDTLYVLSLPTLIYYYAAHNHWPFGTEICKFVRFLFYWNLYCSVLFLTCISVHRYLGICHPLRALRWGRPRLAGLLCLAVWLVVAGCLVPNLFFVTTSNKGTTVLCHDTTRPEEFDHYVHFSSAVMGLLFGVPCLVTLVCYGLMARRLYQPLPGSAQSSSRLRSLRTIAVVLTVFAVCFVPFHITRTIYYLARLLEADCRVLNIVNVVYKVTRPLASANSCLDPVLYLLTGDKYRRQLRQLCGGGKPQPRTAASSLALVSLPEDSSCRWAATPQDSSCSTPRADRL
Chain of P2Y purinoceptor 6 (Q63371 whole entry): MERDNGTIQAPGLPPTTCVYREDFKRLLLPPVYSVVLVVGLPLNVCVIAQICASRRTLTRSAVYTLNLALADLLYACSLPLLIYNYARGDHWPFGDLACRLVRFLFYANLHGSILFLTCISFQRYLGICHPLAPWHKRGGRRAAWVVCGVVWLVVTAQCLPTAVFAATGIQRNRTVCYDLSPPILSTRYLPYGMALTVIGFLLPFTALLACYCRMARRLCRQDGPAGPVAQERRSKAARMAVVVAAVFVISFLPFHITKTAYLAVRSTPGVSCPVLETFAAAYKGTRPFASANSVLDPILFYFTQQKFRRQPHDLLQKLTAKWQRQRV

SMILES | inhibition [1] [%] | pKi [2] | other results
Nc1c(S(=O)(=O)O)cc(Nc2cc(F)ccc2C(=O)O)c2c1C(=O)c1ccccc1C2=O | 60 | – | –
Nc1ncnc2c1ncn2[C@H]1O[C@@H](COP(=O)(O)CP(=O)(O)O)[C@H](O)[C@@H]1O | – | 9.06 | –
Nc1c(S(=O)(=O)O)cc(Nc2ccc(S(=O)(=O)O)cc2)c2c1C(=O)c1ccccc1C2=O | – | 5.46 | –
COc1ccccc1Nc1cc(S(=O)(=O)O)c(N)c2c1C(=O)c1ccccc1C2=O | 9 | – | –
CC(C)Nc1cc(S(=O)(=O)O)c(N)c2c1C(=O)c1ccccc1C2=O | 15 | – | –
Nc1c(S(=O)(=O)O)cc(Nc2cccc3cc(S(=O)(=O)O)ccc23)c2c1C(=O)c1ccccc1C2=O | – | 4.82 | –
Nc1c(S(=O)(=O)O)cc(NCCc2ccc(Cl)cc2)c2c1C(=O)c1ccccc1C2=O | 62 | – | –
Nc1c(S(=O)(=O)O)cc(NCCc2ccccc2)c2c1C(=O)c1ccccc1C2=O | 53 | – | –
Nc1c(S(=O)(=O)O)cc(Nc2ccc(Br)cc2C(=O)O)c2c1C(=O)c1ccccc1C2=O | 56 | – | –
Nc1c(S(=O)(=O)O)cc(Nc2ccc(F)cc2)c2c1C(=O)c1ccccc1C2=O | – | 5.25 | –
Nc1c(S(=O)(=O)O)cc(Nc2ccc(Cl)cc2)c2c1C(=O)c1ccccc1C2=O | – | 5.32 | –
Nc1c(S(=O)(=O)O)cc(NC2CCCC2)c2c1C(=O)c1ccccc1C2=O | 51 | – | –
Nc1c(S(=O)(=O)O)cc(Nc2ccc(CC(=O)O)cc2)c2c1C(=O)c1ccccc1C2=O | 26 | – | –
Nc1c(S(=O)(=O)O)cc(Nc2ccc(Nc3nc(Cl)nc(Nc4cccc(S(=O)(=O)O)c4)n3)c(S(=O)(=O)O)c2)c2c1C(=O)c1ccccc1C2=O [RB 2] | – | 5.51 | pIC50 [3]: 5.01
Nc1ccccc1Nc1cc(S(=O)(=O)O)c(N)c2c1C(=O)c1ccccc1C2=O | 47 | 4.33 | –
CCOc1ccccc1Nc1cc(S(=O)(=O)O)c(N)c2c1C(=O)c1ccccc1C2=O | 56 | – | –
Nc1cc(Nc2cc(S(=O)(=O)O)c(N)c3c2C(=O)c2ccccc2C3=O)cc(C(=O)O)c1 | 44 | – | –
Nc1c(S(=O)(=O)O)cc(Nc2ccc(O)cc2)c2c1C(=O)c1ccccc1C2=O | – | 6.21 | pKi [4]: < 3.70; pIC50 [3]: 5.63; pKi [5]: 4.97; pIC50 [6]: 5.28; pIC50 [7]: 5.33
Nc1cc(Nc2cc(S(=O)(=O)O)c(N)c3c2C(=O)c2ccccc2C3=O)ccc1S(=O)(=O)O | – | 4.60 | –
Cc1cc(C)c(Nc2cc(S(=O)(=O)O)c(N)c3c2C(=O)c2ccccc2C3=O)c(C)c1N | – | 4.44 | –
Nc1c(S(=O)(=O)O)cc(Nc2cccc3c(S(=O)(=O)O)cccc23)c2c1C(=O)c1ccccc1C2=O | – | 4.93 | –
Nc1c(S(=O)(=O)O)cc(Nc2cccc3ccc(S(=O)(=O)O)cc23)c2c1C(=O)c1ccccc1C2=O | 0 | – | –
Nc1c(S(=O)(=O)O)cc(Nc2cccc(C(=O)O)c2)c2c1C(=O)c1ccccc1C2=O | 26 | – | –
Nc1c(S(=O)(=O)O)cc(Nc2ccc(Cl)cc2C(=O)O)c2c1C(=O)c1ccccc1C2=O | 52 | – | –
COc1ccc(CCNc2cc(S(=O)(=O)O)c(N)c3c2C(=O)c2ccccc2C3=O)cc1OC | 44 | – | –
Cc1cc(Nc2ccccc2)c2c(c1N)C(=O)c1ccccc1C2=O | 4 | – | –
Nc1c(S(=O)(=O)O)cc(Nc2cccc3cc4ccccc4cc23)c2c1C(=O)c1ccccc1C2=O | – | 5.53 | –

SMILES | inhibition [1] [%] | pKi [2] | other results
Nc1ccc(Nc2cc(S(=O)(=O)O)c(N)c3c2C(=O)c2ccccc2C3=O)cc1 | – | 6.53 | –
Cc1ccccc1Nc1cc(S(=O)(=O)O)c(N)c2c1C(=O)c1ccccc1C2=O | 33 | – | –
Nc1c(S(=O)(=O)O)cc(NCc2ccccc2)c2c1C(=O)c1ccccc1C2=O | 43 | – | –
Cc1ccc(Nc2cc(S(=O)(=O)O)c(N)c3c2C(=O)c2ccccc2C3=O)cc1 | – | 3.44 | –
Cc1cccc(Nc2cc(S(=O)(=O)O)c(N)c3c2C(=O)c2ccccc2C3=O)c1C | 39 | – | –
Nc1c(S(=O)(=O)O)cc(Nc2ccc(Br)cc2)c2c1C(=O)c1ccccc1C2=O | – | 4.95 | –
Nc1c(S(=O)(=O)O)cc(Nc2ccc(Nc3ccccc3)cc2)c2c1C(=O)c1ccccc1C2=O | 37 | – | –
Nc1ccc(Nc2cc(S(=O)(=O)O)c(N)c3c2C(=O)c2ccccc2C3=O)cc1S(=O)(=O)O | – | 5.00 | –
Nc1c(S(=O)(=O)O)cc(Nc2cc(Cl)ccc2C(=O)O)c2c1C(=O)c1ccccc1C2=O | 27 | – | –
Nc1c(S(=O)(=O)O)cc(Nc2ccc(C(=O)O)cc2)c2c1C(=O)c1ccccc1C2=O | 34 | – | –
Nc1c(S(=O)(=O)O)cc(Nc2cc3ccccc3c3ccccc23)c2c1C(=O)c1ccccc1C2=O | 58 | – | –
Nc1c(S(=O)(=O)O)cc(Nc2ccc3cc(C(=O)O)ccc3c2)c2c1C(=O)c1ccccc1C2=O | – | 5.46 | –
Nc1cccc(Nc2cc(S(=O)(=O)O)c(N)c3c2C(=O)c2ccccc2C3=O)c1 | 31 | – | –
Cc1ccc(Nc2cc(S(=O)(=O)O)c(N)c3c2C(=O)c2ccccc2C3=O)c(C)c1 | 47 | – | –
Nc1c(S(=O)(=O)O)cc(Nc2ccc(Oc3ccccc3)cc2)c2c1C(=O)c1ccccc1C2=O | – | 5.82 | –
Nc1c(S(=O)(=O)O)cc(NC2CCCCC2)c2c1C(=O)c1ccccc1C2=O | – | 5.78 | –
Cc1ccc2ccccc2c1Nc1cc(S(=O)(=O)O)c(N)c2c1C(=O)c1ccccc1C2=O | – | 5.56 | –
Cc1ccc(C)c(Nc2cc(S(=O)(=O)O)c(N)c3c2C(=O)c2ccccc2C3=O)c1 | 26 | – | –
Nc1c(S(=O)(=O)O)cc(Nc2ccccc2C(=O)O)c2c1C(=O)c1ccccc1C2=O | – | 5.19 | –
CCOP(=O)(Cc1ccc(Nc2cc(S(=O)(=O)O)c(N)c3c2C(=O)c2ccccc2C3=O)cc1)OCC | 28 | – | –
Nc1c(S(=O)(=O)O)cc(Nc2cccc3cccc(S(=O)(=O)O)c23)c2c1C(=O)c1ccccc1C2=O | – | 5.22 | –
Nc1c(S(=O)(=O)O)cc(Nc2ccccc2O)c2c1C(=O)c1ccccc1C2=O | – | 5.74 | –
Nc1c(S(=O)(=O)O)cc(Nc2ccc3ccccc3c2)c2c1C(=O)c1ccccc1C2=O | – | 5.83 | –
CCOc1ccc(Nc2cc(S(=O)(=O)O)c(N)c3c2C(=O)c2ccccc2C3=O)cc1 | 31 | – | –
Cc1cccc(Nc2cc(S(=O)(=O)O)c(N)c3c2C(=O)c2ccccc2C3=O)c1 | – | 4.91 | –
Nc1c(S(=O)(=O)O)cc(Nc2ccccc2S(=O)(=O)O)c2c1C(=O)c1ccccc1C2=O | 14 | – | –
